Test: Toxicity liver stage against HepG2, at 10uM
Format: cell-based
Design: test concentration 10 uM, cell line HepG2-A16-CD81EGFP
Settings: human, HepG2-A16-CD81EGFP cells; read-out: INHIBITION
How it was run: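 Uninfected HepG2-A16-CD81EGFP cells, 3 × 10^3 per well, 1536-well, plated on prespotted compound at 10 μM final, parasite-free screening media added to match infected plates; puromycin 10 μM positive, DMSO 0.5% negative; run in parallel with 48 h PbLuc assay at 37 °C, 5% CO2; viability by CellTiter-Glo luminescence, normalized to controls.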
Molecule Cc1noc(O)c1Cc1ccc2ccccc2c1 has a cytotoxicity at 10 µM of -8.94%.
Work on COc1cccc2c1ccn2CC(=O)Nc1nc[nH]n1 yielded a cytotoxicity at 10 µM of -0.297%.
Molecule O=C(c1cocn1)N1CCC[C@]2(C[C@@H](Oc3ncccc3F)CO2)C1 has a cytotoxicity at 10 µM of 6.21%.
For O=c1ccc(-c2cccs2)nn1CN1CCN(c2ccccn2)CC1, the cytotoxicity at 10 µM was -0.383%.
With Nc1ncccc1C(=O)NCc1ccc(Br)cc1 the cytotoxicity at 10 µM was 35.7%.
With O=C(NCCc1ccccn1)c1[nH]nc2c1CCCC2 the cytotoxicity at 10 µM was 8.41%.
In the case of Cc1ccc(-c2nc(C3CCN(C(=O)c4ccn(C)n4)CC3)no2)cn1, the cytotoxicity at 10 µM is reported as -2.81%.
Work on COc1cc(CCC(=O)N2CCC(c3cc4ncccc4[nH]3)CC2)on1 yielded a cytotoxicity at 10 µM of 3.78%.
CCc1ccc(C(=O)N(c2cccnc2)C(C)C)cc1S(C)(=O)=O showed a cytotoxicity at 10 µM of 2.62%.
Work on Cc1cnn(CCC(=O)NCc2ccc(N(C)C)c(C)c2)c1 yielded a cytotoxicity at 10 µM of -3.03%.
For Cc1cc(C(=O)NC2(C#N)CCCC2)c(C)n1-c1cccnc1, the cytotoxicity at 10 µM was -3.15%.
Nc1cc(CCCNC(=O)NC2CCCC2)nn1-c1ccccc1 gave a cytotoxicity at 10 µM of -18.9%.
For CN(CC(=O)NC1CC1)S(=O)(=O)c1ccc(F)cc1Cl, the cytotoxicity at 10 µM was -8.06%.
O=C(NCc1ccc(OCC2CC2)nc1)Nc1c(F)cccc1F showed a cytotoxicity at 10 µM of 9.47%.
Work on CCC(NC(=O)c1cccc2cc[nH]c12)C(=O)N1CCOCC1 (stereo unspecified) yielded a cytotoxicity at 10 µM of -13%.
With Cc1nc(NC(=O)COCC2CC2)ccc1Br the cytotoxicity at 10 µM was -1.51%.
CCN(Cc1ccoc1)C(=O)C1CN(C(=O)OC(C)(C)C)C1 showed a cytotoxicity at 10 µM of -0.743%.
In the case of COCCC1(CNC(=O)NCC2CCCN(C)C2)CCCC1 (stereo unspecified), the cytotoxicity at 10 µM is reported as 0.131%.
Cn1ccnc(Sc2ccc(O)cc2)c1=O showed a cytotoxicity at 10 µM of 6.64%.
Work on O=C(NCc1ccc(OCC2CC2)nc1)c1c(F)cccc1F yielded a cytotoxicity at 10 µM of 1.49%.
CN(CCO)Cc1cc(Cl)ccc1OCC(O)CN1CCCCCC1 (stereo unspecified) gave a cytotoxicity at 10 µM of -5.09%.
For NCc1n[nH]c(=O)n1-c1ccccc1Oc1ccccc1, the cytotoxicity at 10 µM was -5.04%.
O=C1CCC2(CCCN(C(=O)c3ccc[nH]3)C2)CN1CCc1c[nH]cn1 (stereo unspecified) gave a cytotoxicity at 10 µM of 0.0773%.
Work on CN(C)C(C(=O)NCCn1cccc1)c1cccc(F)c1 (stereo unspecified) yielded a cytotoxicity at 10 µM of -1.23%.
COCCN1CC(Nc2nc(C(C)C)nc3c2cnn3C)CC1=O (stereo unspecified) showed a cytotoxicity at 10 µM of -1.52%.
For O=c1n(CC2CCCO2)nc(CC2CCNCC2)n1-c1ccccc1 (stereo unspecified), the cytotoxicity at 10 µM was -3.49%.
CCOCCC(=O)N(C)CC1Cc2ccccc2CN1C (stereo unspecified) gave a cytotoxicity at 10 µM of -8.77%.
In the case of CCN1CC2(CCN(CC3CCCO3)CC2)OC1=O (stereo unspecified), the cytotoxicity at 10 µM is reported as -4.78%.
In the case of Cc1cc(N(C)Cc2snnc2C)nc(-c2cccnc2)n1, the cytotoxicity at 10 µM is reported as 2.43%.
Work on Cc1cc(N2CCOC(CN)C2)nc(-c2ccccc2)n1 (stereo unspecified) yielded a cytotoxicity at 10 µM of -3.26%.
In the case of CCN(CC1CCCN(CCc2cccc(OC)c2)C1)C(=O)CCSC (stereo unspecified), the cytotoxicity at 10 µM is reported as 10.5%.
Work on Cc1cccc2[nH]c(C3CCN(C(=O)c4cnc(O)cc4O)CC3)nc12 yielded a cytotoxicity at 10 µM of 3.09%.
For COc1cccc(N2CCN(Cc3ncc[nH]3)CC2=O)c1, the cytotoxicity at 10 µM was -5.73%.
Work on Cc1cc(C)nc(CCNC(=O)[C@H]2CNC[C@@H](C(=O)N3CCCC3)C2)n1 yielded a cytotoxicity at 10 µM of -20.9%.
Molecule Cc1ccccc1NC1CCN(C(=O)CCc2ccco2)CC1 has a cytotoxicity at 10 µM of -16.2%.
O=C(NCC1CCOC1)c1ccc(-c2ccccc2)[nH]c1=O (stereo unspecified) showed a cytotoxicity at 10 µM of -18.3%.
Work on COc1cccc(CC(=O)N2CCCC(c3nncn3C)C2)c1 (stereo unspecified) yielded a cytotoxicity at 10 µM of -20.2%.
Cc1nc(C(C)(C)C)sc1C(=O)NCCNc1ncccc1C#N showed a cytotoxicity at 10 µM of -15.8%.
With CC(Cn1cccn1)NCc1csc(-c2cccs2)n1 (stereo unspecified) the cytotoxicity at 10 µM was -8.85%.
COCc1cncc2c1CCN(Cc1cnn(C)c1)C2 showed a cytotoxicity at 10 µM of -0.287%.
For Cc1ccc(CN2CCO[C@@H]3C[C@@H](C(=O)NC(C)C)C[C@H]32)o1, the cytotoxicity at 10 µM was 6.1%.
O=C(c1ccco1)N1CCO[C@@H]2CN(c3ccccn3)CC[C@@H]2C1 showed a cytotoxicity at 10 µM of 9.43%.
In the case of COc1cc(CNC(C)Cn2ccnc2)cc2c1OCO2 (stereo unspecified), the cytotoxicity at 10 µM is reported as 2.67%.
Cc1cccc(CN2C(=O)CCC23CCN(c2ncc(F)cn2)CC3)n1 gave a cytotoxicity at 10 µM of 9.11%.
For CC(C)OC(=O)N1C[C@@H]2CC[C@H]1CN(C(=O)c1ccccn1)C2, the cytotoxicity at 10 µM was 0.502%.
CNC(=O)[C@H]1C[C@H]2CN(C(=O)Nc3ccccc3)C[C@@H]1O2 showed a cytotoxicity at 10 µM of 1.91%.
